Measurements from ChEMBL document CHEMBL4261561, “Thiosemicarbazone-based selective proliferation inactivators inhibit gastric cancer cell growth, invasion, and migration” (Medchemcomm, 2017).
Each block holds one compound with its values, some of them ahead of it. The source made the active and inactive calls. The rule behind the calls is not given here.

Assays:
[1] = system: MGC-803; test: Antiproliferative activity against human MGC803 cells after 72 hrs by MTT assay; format: functional, cell-based; settings: MGC-803, 72 h
Outline: (§1)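 Exponentially growing cells were seeded at about 3×10^3 per well and left 24 h, then given fresh medium with a range of compound concentrations for 72 h. MTT solution (5 mg/mL) was added for another 4 h. Medium was removed, formazan was dissolved in DMSO, and absorbance was read at 570 nm. IC50 was derived statistically.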

[2] = system: SMMC-7721; test: Antiproliferative activity against human SMMC7721 cells after 72 hrs by MTT assay; format: functional, cell-based; settings: SMMC-7721, 72 h; outline: as §1
[3] = system: MCF7; test: Antiproliferative activity against human MCF7 cells after 72 hrs by MTT assay; format: functional, cell-based; settings: MCF7, 72 h; outline: as §1
[4] = system: GES1; test: Cytotoxicity against human GES-1 cells after 72 hrs by MTT assay; format: cell-based; settings: GES1, 72 h; outline: as §1
[5] = system: MGC-803; test: Cell cycle arrest in human MGC803 cells assessed as accumulation at G2 phase at 0.25 uM after 48 hrs by propidium iodide staining-based flow cytometric method (reference value: 10.60%); format: functional
[6] = system: MGC-803; test: Induction of apoptosis in human MGC803 cells assessed as early apoptotic cells at 0.5 uM after 48 hrs by Annexin-V/propidium iodide staining based flow cytometric analysis (reference value: 3.4%); format: functional
[7] = system: MGC-803; test: Antiproliferative activity against human MGC803 cells after 24 hrs by MTT assay; format: functional, cell-based; settings: MGC-803, 24 h
[8] = system: MGC-803; test: Induction of apoptosis in human MGC803 cells assessed as up-regulation of Bax expression after 48 hrs by Western blot analysis; format: functional, cell-based
Outline: (§2)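 Treated MGC-803 cells were lysed on ice for 30 min in NP-40/SDS/deoxycholate/PMSF buffer. Equal protein was separated by SDS-PAGE and transferred to 0.22 µm nitrocellulose. Membranes were blocked 2 h in 5% nonfat milk/PBS, probed with primary antibody at 4°C overnight, then incubated with secondary antibody for 2 h.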

[9] = system: MGC-803; test: Anti-invasive activity against human MGC803 cells after 48 hrs by Hoechst 33258 staining based matrigel coated transwell assay; format: functional, cell-based
Outline: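 This was an invasion variant of the transwell assay, with the upper chamber precoated with Matrigel. MGC-803 cells in 1% FBS medium with varied compound concentrations were placed above 20% FBS medium. After 48 h, cells were methanol-fixed, stained with 20 µg/mL Hoechst-33258 for 30 min in the dark, and imaged.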

[10] = system: MGC-803; test: Induction of apoptosis in human MGC803 cells assessed as late apoptotic cells at 0.5 uM after 48 hrs by Annexin-V/propidium iodide staining based flow cytometric analysis (reference value: 0.3%); format: functional
[11] = system: MGC-803; test: Induction of apoptosis in human MGC803 cells assessed as early apoptotic cells at 0.1 uM after 48 hrs by Annexin-V/propidium iodide staining based flow cytometric analysis (reference value: 3.4%); format: functional
[12] = system: MGC-803; test: Induction of apoptosis in human MGC803 cells assessed as cell rounding up to 0.5 uM after 48 hrs by Hoechst 33258 staining based fluorescence microscopic method; format: functional
Outline: (§3)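 About 2×10^5 MGC-803 cells per well were treated after attachment with increasing compound concentrations for 48 h. They were fixed and stained with 20 µg/mL Hoechst-33258 for 30 min in the dark, then PBS-washed three times and viewed by fluorescence microscopy under UV excitation. Apoptotic cells were scored by nuclear condensation and fragmentation.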

[13] = system: MGC-803; test: Induction of apoptosis in human MGC803 cells assessed as viable cells at 0.5 uM after 48 hrs by Annexin-V/propidium iodide staining based flow cytometric analysis (reference value: 96.1%); format: functional; settings: MGC-803, 48 h, read-out: Activity
[14] = system: MGC-803; test: Down regulation of N-cadherin protein expression in human MGC803 cells up to 0.5 uM after 48 hrs by Western blot analysis; format: functional, cell-based; outline: as §2
[15] = system: MGC-803; test: Cell cycle arrest in human MGC803 cells assessed as accumulation at S phase at 0.5 uM after 48 hrs by propidium iodide staining-based flow cytometric method (reference value: 28.84%); format: functional
[16] = system: MGC-803; test: Induction of apoptosis in human MGC803 cells assessed as viable cells at 0.1 uM after 48 hrs by Annexin-V/propidium iodide staining based flow cytometric analysis (reference value: 96.1%); format: functional; settings: MGC-803, 48 h, read-out: Activity
[17] = system: MGC-803; test: Induction of apoptosis in human MGC803 cells assessed as necrotic cells at 0.25 uM after 48 hrs by Annexin-V/propidium iodide staining based flow cytometric analysis (reference value: 0.1%); format: functional
[18] = system: MGC-803; test: Anticlonogenic activity against human MGC803 cells at 0.1 to 0.5 uM after 7 to 14 days by crystal violet staining based assay; format: functional, cell-based
Outline: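 MGC-803 cells were seeded at about 1×10^3 per well and left 24 h, then grown 14 days in fresh medium with varied compound concentrations. Cells were PBS-washed, fixed in 4% paraformaldehyde for 30 min, and stained with 1% crystal violet for 30 min at 37°C before colonies were washed clear.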

[19] = system: MGC-803; test: Antimigratory activity against human MGC803 cells after 48 hrs by wound healing assay; format: functional, cell-based
Outline: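 Confluent monolayers were scratched with a sterile pipette tip and PBS-washed. Cells were then cultured in medium containing only 1% FBS with varied compound concentrations for 48 h. Wounds were photographed under an inverted microscope at 0 h and 48 h.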

[20] = system: MGC-803; test: Cell cycle arrest in human MGC803 cells assessed as accumulation at G1 phase at 0.1 uM after 48 hrs by propidium iodide staining-based flow cytometric method (reference value: 60.55%); format: functional
[21] = system: MGC-803; test: Cell cycle arrest in human MGC803 cells assessed as accumulation at S phase after 48 hrs by propidium iodide staining-based flow cytometric method; format: functional
[22] = system: MGC-803; test: Cell cycle arrest in human MGC803 cells assessed as accumulation at S phase at 0.25 uM after 48 hrs by propidium iodide staining-based flow cytometric method (reference value: 28.84%); format: functional
[23] = system: MGC-803; test: Cell cycle arrest in human MGC803 cells assessed as accumulation at G1 phase at 0.25 uM after 48 hrs by propidium iodide staining-based flow cytometric method (reference value: 60.55%); format: functional
[24] = system: MGC-803; test: Cell cycle arrest in human MGC803 cells assessed as accumulation at G1 phase at 0.5 uM after 48 hrs by propidium iodide staining-based flow cytometric method (reference value: 60.55%); format: functional
[25] = system: MGC-803; test: Potency index, ratio of 3-AP IC50 to test compound IC50 for human MGC803 cells after 72 hrs by MTT assay; format: functional
[26] = system: MGC-803; test: Induction of apoptosis in human MGC803 cells assessed as down regulation of Bcl-2 expression after 48 hrs by Western blot analysis; format: functional, cell-based; outline: as §2
[27] = system: MGC-803; test: Antimigratory activity against human MGC803 cells after 48 hrs by Hoechst 33258 staining based transwell assay; format: functional, cell-based
Outline: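 This was a transwell migration set-up. MGC-803 cells in medium with 1% FBS and varied compound concentrations went into the upper chamber, with 20% FBS medium below. After 48 h, chambers were PBS-washed and migrated cells were methanol-fixed. They were stained with 20 µg/mL Hoechst-33258 for 30 min in the dark and imaged on a high-content system.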

[28] = system: MGC-803; test: Antiproliferative activity against human MGC803 cells after 48 hrs by MTT assay; format: functional, cell-based; settings: MGC-803, 48 h
[29] = system: MGC-803; test: Induction of apoptosis in human MGC803 cells assessed as necrotic cells at 0.1 uM after 48 hrs by Annexin-V/propidium iodide staining based flow cytometric analysis (reference value: 0.1%); format: functional
[30] = system: MGC-803; test: Up-regulation of E-cadherin protein expression in human MGC803 cells up to 0.5 uM after 48 hrs by Western blot analysis; format: functional, cell-based; outline: as §2
[31] = system: MGC-803; test: Induction of apoptosis in human MGC803 cells assessed as early apoptotic cells at 0.25 uM after 48 hrs by Annexin-V/propidium iodide staining based flow cytometric analysis (reference value: 3.4%); format: functional
[32] = system: MGC-803; test: Induction of apoptosis in human MGC803 cells assessed as late apoptotic cells at 0.1 uM after 48 hrs by Annexin-V/propidium iodide staining based flow cytometric analysis (reference value: 0.3%); format: functional
[33] = system: MGC-803; test: Induction of apoptosis in human MGC803 cells assessed as viable cells at 0.25 uM after 48 hrs by Annexin-V/propidium iodide staining based flow cytometric analysis (reference value: 96.1%); format: functional; settings: MGC-803, 48 h, read-out: Activity
[34] = system: MGC-803; test: Cell cycle arrest in human MGC803 cells assessed as accumulation at S phase at 0.1 uM after 48 hrs by propidium iodide staining-based flow cytometric method (reference value: 28.84%); format: functional
[35] = system: MGC-803; test: Induction of apoptosis in human MGC803 cells assessed as late apoptotic cells at 0.25 uM after 48 hrs by Annexin-V/propidium iodide staining based flow cytometric analysis (reference value: 0.3%); format: functional
[36] = system: MGC-803; test: Cell cycle arrest in human MGC803 cells assessed as accumulation at G2 phase at 0.1 uM after 48 hrs by propidium iodide staining-based flow cytometric method (reference value: 10.60%); format: functional
[37] = system: MGC-803; test: Induction of apoptosis in human MGC803 cells after 48 hrs by Annexin-V/propidium iodide staining based flow cytometric analysis; format: functional, cell-based
[38] = system: MGC-803; test: Induction of apoptosis in human MGC803 cells assessed as necrotic cells at 0.5 uM after 48 hrs by Annexin-V/propidium iodide staining based flow cytometric analysis (reference value: 0.1%); format: functional
[39] = system: MGC-803; test: Induction of apoptosis in human MGC803 cells assessed as chromatin shrinkage up to 0.5 uM after 48 hrs by Hoechst 33258 staining based fluorescence microscopic method; format: functional, cell-based; outline: as §3
[40] = system: MGC-803; test: Cell cycle arrest in human MGC803 cells assessed as accumulation at G2 phase at 0.5 uM after 48 hrs by propidium iodide staining-based flow cytometric method (reference value: 10.60%); format: functional
[41] = system: MGC-803; test: Induction of apoptosis in human MGC803 cells assessed as formation of apoptotic bodies up to 0.5 uM after 48 hrs by Hoechst 33258 staining based fluorescence microscopic method; format: functional, cell-based; outline: as §3

SMILES: Oc1ccccc1/C=N/NC(=S)Nc1ccccc1
IC50 [1]: 2.42 µM
IC50 [2]: 34.1 µM
IC50 [3]: 12.4 µM

SMILES: NC(=S)N/N=C/c1ncccc1N [TRIAPINE]
IC50 [1]: 9.68 µM
IC50 [2]: 42.8 µM
IC50 [3]: 18.9 µM
IC50 [4]: 5.4 µM

SMILES: C/C(=N\NC(=S)N1CCOCC1)c1cc(Cl)ccc1O
IC50 [1]: 3.06 µM
IC50 [2]: > 64 µM
IC50 [3]: 29.2 µM

SMILES: COc1ccc(/C=N/NC(=S)N2CCOCC2)c(O)c1
IC50 [1]: 56.1 µM
IC50 [2]: 38.3 µM
IC50 [3]: > 64 µM

SMILES: C/C(=N\NC(=S)Nc1ccccc1)c1cc(Cl)ccc1O
Activity [5]: 0%
Activity [6]: 30%
IC50 [7]: > 64 µM
Activity [8]: Dose-dependent effect
Activity [9]: Dose-dependent effect
Activity [10]: 2.3%
Activity [11]: 10.5%
Activity [12]: Active
viability at 0.5 µM [13]: 67.4%
Activity [14]: Active
Activity [15]: 51.85%
IC50 [1]: 0.93 µM
viability at 0.1 µM [16]: 89%
Activity [17]: 0.2%
IC50 [2]: 19.2 µM
Activity [18]: Active
Activity [19]: Dose-dependent effect
Activity [20]: 57.45%
Activity [21]: Dose-dependent effect
Activity [22]: 46.07%
Activity [23]: 53.93%
Activity [24]: 48.15%
IC50 [3]: 9.99 µM
Ratio IC50 [25]: 10
Activity [26]: Dose-dependent effect
Activity [27]: Dose-dependent effect
IC50 [28]: 9.22 µM
Activity [29]: 0.1%
Activity [30]: Active
Activity [31]: 15.1%
Activity [32]: 0.4%
viability at 0.25 µM [33]: 83.5%
Activity [34]: 32.82%
Activity [35]: 1.3%
Activity [36]: 9.73%
Activity [37]: Dose-dependent effect
Activity [38]: 0.3%
Activity [39]: Active
Activity [40]: 0%
Activity [41]: Active
IC50 [4]: 27.9 µM

Continued, values first:

IC50 [1]: > 64 µM
IC50 [2]: > 64 µM
IC50 [3]: > 64 µM
SMILES: C/C(=N\NC(=S)N1CCOCC1)c1cccc(O)c1

IC50 [1]: 11.2 µM
IC50 [2]: > 64 µM
IC50 [3]: 49.2 µM
SMILES: C/C(=N\NC(=S)N1CCOCC1)c1ccccc1O

IC50 [1]: > 64 µM
IC50 [2]: > 64 µM
IC50 [3]: > 64 µM
SMILES: C/C(=N\NC(=S)N1CCOCC1)c1ccc(O)cc1

IC50 [1]: 32.6 µM
IC50 [2]: > 64 µM
IC50 [3]: 44.6 µM
SMILES: C/C(=N\NC(=S)N1CCOCC1)c1ccccc1
